The assay has as its target DNA-(apurinic or apyrimidinic site) endonuclease (Homo sapiens, UniProt P27695). Description: Inhibition of full length human APE1 assessed as reduction in endonuclease activity by measuring DNA cleavage of abasic sites using 6-FAM labelled two annealed oligonucleotides as AP site mimic substrate by fluorescence-based assay. In a few lines: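 Purified full-length APE1 (0.25-1.25 nM) added at once to 50 nM annealed duplex: 5'-6-FAM-labelled AP-site-mimic strand paired with a quencher-labelled strand. Buffer 50 mM Tris, 1 mM MgCl2, 50 mM NaCl, pH 7.5. Compound in triplicate, 10-point 1:2 dilution from 100 μM. Fluorescence from cleavage read kinetically at five 1-min intervals. Reaction rate compared with DMSO vehicle.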

Molecules are shown by their SMILES.

Sequence of DNA-(apurinic or apyrimidinic site) endonuclease (P27695 whole entry): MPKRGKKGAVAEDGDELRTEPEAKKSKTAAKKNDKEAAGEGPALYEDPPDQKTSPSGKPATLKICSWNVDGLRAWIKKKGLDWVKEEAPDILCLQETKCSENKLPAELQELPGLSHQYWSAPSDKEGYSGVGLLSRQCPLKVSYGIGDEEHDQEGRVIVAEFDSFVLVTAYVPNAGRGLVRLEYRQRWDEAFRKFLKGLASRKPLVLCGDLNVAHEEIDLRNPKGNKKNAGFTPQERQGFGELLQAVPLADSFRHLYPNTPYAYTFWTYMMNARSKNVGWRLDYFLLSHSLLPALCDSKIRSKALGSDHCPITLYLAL

Take `Cc1ccc(S(=O)(=O)n2cccc2[C@@H]2NC(=O)[C@H](Cc3c[nH]c4ccccc34)NC(=O)C(Oc3ccccc3)CCOC(=O)C/C=C/[C@@H]2C)cc1` (some centres not stated): the IC50 (as a rule, the concentration needed to halve the response being measured) turned out to be 5.4 µM. Take `Cc1ccc(S(=O)(=O)n2cccc2[C@@H]2NC(=O)[C@H](Cc3c[nH]c4ccccc34)NC(=O)C(c3ccccc3)CCOC(=O)C/C=C/[C@@H]2C)cc1` (some centres not stated): the IC50 turned out to be 1.2 µM.
